Results published in PMC5570473 (Nature chemical biology, 2017).
Where two headings read alike, the source gives them in different places. Peptide text beside a SMILES is read from it. * marks the point of attachment. Cbz = O=C(OCc1ccccc1)*

Legend:
Rpn11 = Rpn11 (Homo sapiens, UniProt O00487); test: In vitro Rpn11 activity assay; format: biochemical; settings: for effect of Zn(cyclen)^2+ on IC50 for Rpn11: 100 μM Zn(cyclen)^2+ present
Rpn11•Rpn8 heterodimer = Rpn11•Rpn8 heterodimer (Saccharomyces cerevisiae, UniProt P43588); test: Rpn11•Rpn8 di-Ub cleavage assay; format: biochemical; settings: 40 μM, 20 μM or 10 μM
Rpn11•Rpn8 heterodimer, sequence (P43588 2-239 limits assumed): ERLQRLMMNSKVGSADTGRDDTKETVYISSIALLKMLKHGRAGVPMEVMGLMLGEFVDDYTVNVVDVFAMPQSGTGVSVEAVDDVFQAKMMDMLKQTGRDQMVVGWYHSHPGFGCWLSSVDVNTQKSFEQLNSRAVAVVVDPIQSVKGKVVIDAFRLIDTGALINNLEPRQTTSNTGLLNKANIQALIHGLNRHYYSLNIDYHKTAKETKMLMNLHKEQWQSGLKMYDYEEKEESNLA
Rpn11•Rpn8 heterodimer, sequence (Q08723 1-179 partner limits assumed): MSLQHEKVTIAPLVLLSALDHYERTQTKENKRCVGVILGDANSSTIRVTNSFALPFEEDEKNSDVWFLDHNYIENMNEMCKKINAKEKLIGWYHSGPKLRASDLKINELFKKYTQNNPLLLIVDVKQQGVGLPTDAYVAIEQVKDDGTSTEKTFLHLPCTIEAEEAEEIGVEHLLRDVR
Method in brief: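 Purified Rpn11•Rpn8 dimer (5 μM) was incubated at 30°C with K48-linked di-ubiquitin and varying test compound concentrations. The buffer was 40 mM HEPES pH 7.5, 100 mM NaCl, 100 mM KCl, 5% glycerol.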

A549 cells = test: Aggresome formation and clearance assay; format: cell-based, human; settings: for aggresome formation (ubiquitin, HDAC6, p62/SQSTM1 staining): 15 hours
Method in brief: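 A549 cells were loaded with 5 μM MG132 for 15 h, washed free of it, then held ± a range of test compound concentrations for 24 h. They were fixed in 4% paraformaldehyde, permeabilised with 0.2% Triton X-100, blocked in 5% FBS/0.1% Triton X-100, immunostained for ubiquitin, HDAC6 or p62/SQSTM1, and imaged.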

[1] = mice ref 49; cited from earlier work
[2] = test system: Hela cells stably expressing Ub^G76V-GFP; test: Ub^G76V-GFP accumulation assay; format: cell-based; settings: for accumulation of Ub^G76V-GFP: 5 μM, 4 hours
[3] = test system: WT or nfe2l1^−/− MEF cells; test: Cell growth inhibition in WT versus Nrf1 knockout MEF cells; format: cell-based; settings: 72 hours
[4] = test system: angiomotin K481 ubiquitination in 293T cells; test: Quantitative ubiquitination site profiling; format: cell-based, human; settings: 8 hours, 10 μM capzimin or 1 μM BTZ
Method in brief: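 SILAC-labelled HEK293T cells were grown in Arg/Lys-free DMEM with 10% dialysed FBS, 1 mM pyruvate and 10 mg/L proline. At 80–90% confluence they were treated 8 h with 10 μM test compound (n=3), 1 μM bortezomib (n=4) or DMSO. Cells were trypsinised and pooled from three plates per treatment. Lysates were trypsin-digested with NEM alkylation, K-ε-GlyGly peptides enriched by antibody, and analysed by LC-MS.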

AMSH = AMSH (Homo sapiens, UniProt O95630); test: In vitro AMSH activity assay; format: biochemical
AMSH, sequence (O95630 whole entry): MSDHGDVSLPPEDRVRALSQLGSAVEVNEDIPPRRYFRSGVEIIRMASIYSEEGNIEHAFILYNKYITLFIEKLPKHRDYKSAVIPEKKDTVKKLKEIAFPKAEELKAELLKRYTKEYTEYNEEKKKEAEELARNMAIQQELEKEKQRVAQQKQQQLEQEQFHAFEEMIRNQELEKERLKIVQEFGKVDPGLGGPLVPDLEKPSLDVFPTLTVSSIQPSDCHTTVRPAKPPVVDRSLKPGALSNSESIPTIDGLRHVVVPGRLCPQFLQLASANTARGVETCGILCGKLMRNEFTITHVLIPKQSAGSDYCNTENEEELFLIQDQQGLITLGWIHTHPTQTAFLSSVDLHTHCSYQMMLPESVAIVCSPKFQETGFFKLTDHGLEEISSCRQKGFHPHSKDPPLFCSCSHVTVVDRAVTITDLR

BRCC36 = BRCC36 (Homo sapiens, UniProt P46736); test: In vitro BRCC36 activity assay; format: biochemical
Method in brief: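 BRISC complex (BRCC36, KIAA0157, BRCC45, MERIT40) was co-expressed in insect cells and purified to >95% by affinity and size exclusion. 1 nM BRISC was reacted with 80 nM DiUbK63-TAMRA, monitoring TAMRA fluorescence (ex 540/em 590 nm). Data were normalised to DMSO and fitted for IC50. With substrate far below KM, IC50 approximates Ki.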

glyoxalase I (GLO1) = glyoxalase I (GLO1) (Homo sapiens, UniProt Q04760); test: Human Glyoxalase 1 assay; format: biochemical
glyoxalase I (GLO1), sequence (Q04760 2-184 limits assumed): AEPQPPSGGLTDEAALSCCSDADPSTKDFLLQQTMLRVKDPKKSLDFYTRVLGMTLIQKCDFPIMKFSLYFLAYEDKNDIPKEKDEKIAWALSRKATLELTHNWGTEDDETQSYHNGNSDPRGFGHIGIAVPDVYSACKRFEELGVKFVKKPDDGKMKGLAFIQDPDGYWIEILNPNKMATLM
Method in brief: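 Recombinant human GLO1 (40 ng) was preincubated 15–20 min with inhibitor in 100 mM sodium phosphate, pH 7.0. Substrate was then added, formed by letting glutathione and methylglyoxal stand 20 min in buffer (≤5% DMSO final). A240 was read every minute for 8 min. Rates were compared with no-inhibitor controls after subtracting no-enzyme background.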

HDAC6 = test: HDAC 6 activity assay; format: biochemical
MMP2 = test: MMP activity assay; format: biochemical, human
MMP12 = test: MMP activity assay; format: biochemical, human
carbonic anhydrase II = test: hCAII activity assay; format: biochemical, human
26S proteasome = 26S proteasome (Saccharomyces cerevisiae, UniProt P43588); format: biochemical, yeast; settings: 20 μM, purified proteasomes
Method in brief: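 Alexa488-labelled Rpn10-I27V13Pext (100 nM) was incubated with 10 nM purified yeast 26S proteasome at 30°C, ± 20 μM test compound. Aliquots were taken at 0, 30, 60, 90 and 120 min into SDS sample buffer and resolved by SDS-PAGE. Intact substrate was quantified by fluorescence gel imaging (488/520 nm).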

HEK293T cells = test: Cellular imaging with optical zinc sensor; format: cell-based; settings: 10 μM
Method in brief: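 HEK293T cells were transfected with a FRET zinc sensor and imaged 24–48 h later at 37°C/5% CO2 in phosphate-free HEPES-buffered HBSS, pH 7.4, with frames every minute. After 5 min resting FRET, 10 μM test compound or 0.5% DMSO was added (n=11 cells each). Calibration used 50 μM TPA, then 0.75 μM pyrithione plus 12 μM buffered zinc. Background-corrected FRET/CFP ratios were normalised to resting; error bars SEM.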

HCT116 cells [5] = test: Cell growth inhibition, CellTiter-Glo, 72 hours; format: cell-based; settings: Homo sapiens, HCT-116, 72 h
Method in brief: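 HCT116 cells were exposed to a test-compound concentration series for 72 h in normal or low-serum medium, then mixed with CellTiter-Glo. Luminescence was normalised to DMSO and a dose-response fit gave GI50. Data are n=3 wells, one representative of 3 independent experiments.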

[6] = test system: WT or bortezomib-resistant RPE1 cells; test: Cell growth inhibition in WT and bortezomib-resistant RPE1 cells; format: cell-based; settings: 72 hours
Method in brief: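 WT and bortezomib-resistant RPE1 cells received a concentration series of test compound for 72 h before CellTiter-Glo addition. Luminescence was normalised to DMSO control and fitted to a dose-response equation for GI50. Data are n=3 wells, from one representative of 3 independent experiments.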

[7] = test system: NCI panel of 60 cancer cell lines; test: NCI panel of 60 cancer cell lines; format: cell-based; settings: Homo sapiens, read-out: median GI50 NCI 60 panel
SR cell line (leukemia) = test: NCI 60 panel, SR cell line; format: cell-based; settings: Homo sapiens, read-out: GI50 SR
[8] = test system: K562 cell line (leukemia); test: NCI 60 panel, K562 cell line; format: cell-based; settings: Homo sapiens, K562, read-out: GI50 K562
[9] = test system: NCI-H460 (non-small cell lung cancer); test: NCI 60 panel, NCI-H460; format: cell-based; settings: Homo sapiens, NCI-H460, read-out: GI50 NCI-H460
MCF7 (breast cancer) = test: NCI 60 panel, MCF7; format: cell-based; settings: Homo sapiens, MCF7, read-out: GI50 MCF7
HCT116 cells [10] = test: Immunoblot of UPS substrates, UPR and apoptosis markers; format: cell-based
Method in brief: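 HCT116 cells were treated 6 h with 2 or 10 μM test compound, alongside 1 μM bortezomib, 10 μM CB5083 or 2 μg/ml tunicamycin. Lysates were immunoblotted for ubiquitin, p53, Hif1α, PERK, BiP, XBP1s, CHOP and GAPDH. For apoptosis, HCT116 cells were treated 24 h and blotted for PARP1, caspase3, pH2AX and GAPDH.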

angiomotin in 293T cells = test: Pulldown of polyubiquitylated protein; format: cell-based; settings: 8 hours
Method in brief: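 293T cells were treated 8 h with test compound, bortezomib or DMSO. Lysis was in 40 mM Tris-HCl pH 7.6, 5 mM NEM, 0.1% NP-40, followed by binding to TUBE2 agarose for 2 h at 4°C. Beads were washed three times in the same buffer with 150 mM NaCl, then eluted in SDS buffer. Eluates were immunoblotted for ubiquitin and angiomotin.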

SMILES: Sc1cccc2cccnc12 [8TQ, quinoline-8-thiol]
- mode of inhibition of Rpn11 / 26S proteasome (Rpn11): uncompetitive inhibition
- effect of Zn(cyclen)^2+ on IC50 for Rpn11 (Rpn11): shifted the IC50 of both compounds to a higher value
- discrimination between Rpn11, BRCC36 and AMSH (Rpn11; details will be published elsewhere): did not distinguish between Rpn11, BRCC36, and AMSH
- inhibition at 200 µM (Rpn11; read-out: inhibition of Rpn11 activity in MBP library screen): > 50%
- inhibition of purified Rpn11•Rpn8 (K48 di-ubiquitin cleavage) (Rpn11•Rpn8 heterodimer): inhibited purified Rpn11•Rpn8 heterodimer
- clearance of MG132-induced aggresomes after MG132 removal and compound addition (A549 cells): not cleared
- oral bioavailability [1]: orally bioavailable
- tolerability [1]: tolerated

SMILES: O=C(Sc1cccc2cccnc12)c1ccccc1Br [H18, S-(Quinolin-8-yl) 2-bromobenzothioate]
- effect of Zn(cyclen)^2+ on IC50 for Rpn11 (Rpn11): shifted the IC50 of both compounds to a higher value

SMILES: CC(C)C[C@@H](C=O)NC(=O)[C@H](CC(C)C)NC(=O)[C@H](CC(C)C)NC(=O)OCc1ccccc1 [MG132, reference compound] (Cbz-Leu-Leu-Leu-aldehyde)
- accumulation of Ub^G76V-GFP [2]: strong accumulation
- aggresome formation (ubiquitin, HDAC6, p62/SQSTM1 staining) (A549 cells): punctate staining characteristic of aggresomes

SMILES: CC(C)C[C@H](NC(=O)[C@H](Cc1ccccc1)NC(=O)c1cnccn1)B(O)O [bortezomib, reference compound]
- sensitivity of Nrf1^−/− cell line compared to WT MEF [3]: more sensitive
- up-regulation of angiomotin ubiquitination at K481 [4]: 2.4 fold

SMILES: O=C(NCCc1nccs1)c1cnc2c(SSc3cccc4cc(C(=O)NCCc5nccs5)cnc34)cccc2c1 [capzimin]
- mode of inhibition of Rpn11 / 26S proteasome (Rpn11): uncompetitive inhibitor
- mode of inhibition of AMSH (AMSH): competitive inhibitor
- mode of inhibition of BRCC36 (BRCC36): competitive inhibitor
- IC50 (glyoxalase I (GLO1)): 43 µM
- preference for inhibiting Rpn11 compared to HDAC6 (HDAC6): > 2 log
- preference for inhibiting Rpn11 compared to MMP2 (MMP2): > 2 log
- preference for inhibiting Rpn11 compared to MMP12 (MMP12): > 2 log
- preference for inhibiting Rpn11 compared to carbonic anhydrase II (carbonic anhydrase II): > 2 log
- inhibition of purified Rpn11•Rpn8 (K48 di-ubiquitin cleavage) (Rpn11•Rpn8 heterodimer): acted directly on Rpn11•Rpn8
- influence on degradation of ubiquitin-independent substrate Rpn10-127^V13Pext (26S proteasome): no influence
- reduction in total cellular zinc (HEK293T cells): ≤ 5%
- accumulation of Ub^G76V-GFP [2]: strong accumulation
- reversibility of inhibitory effect ([2]; after washout): reversible after washout
- GI50 (HCT116 cells [5]; read-out: GI50 HCT116): ~2000 nM
- GI50 (HCT116 cells [5]; read-out: GI50 HCT116 low serum): 600 nM
- GI50 against WT versus bortezomib-resistant retinal pigment epithelial cells [6]: same GI50
- GI50 [7]: 3.3 µM
- GI50 (SR cell line (leukemia)): 670 nM
- GI50 [8]: 1000 nM
- GI50 [9]: 700 nM
- GI50 (MCF7 (breast cancer)): 1000 nM
- sensitivity of Nrf1^−/− cell line compared to WT MEF [3]: more sensitive
- up-regulation of angiomotin ubiquitination at K481 [4]: ~ 16 fold
- aggresome formation (ubiquitin, HDAC6, p62/SQSTM1 staining) (A549 cells): punctate staining characteristic of aggresomes
- effect on Nedd8-conjugated Cul1 (cellular Csn5) (HCT116 cells [10]): little effect
- accumulation of ubiquitin conjugates and proteasome substrates p53, Hif1α, Nrf2 (HCT116 cells [10]; 2 or 10 μM, 6 hours): caused accumulation
- apoptosis (processed caspase 3, cleaved PARP) (HCT116 cells [10]; 24 hours): induced apoptosis
- unfolded protein response (phosphorylated PERK, XBP1s, CHOP) (HCT116 cells [10]; HCT116 and 293T cells): provoked a UPR response
- accumulation of high molecular weight species of angiomotin (angiomotin in 293T cells): strong accumulation
